Results on 24 molecules are retold here after ChEMBL document CHEMBL5579857, “Fragment-Based Discovery of Novel MUS81 Inhibitors” (ACS Med Chem Lett, 2024).

The nature of data set [1]: Binding affinity to human Avi-tagged MUS81 (246 to 551 residues)/2x8His-tagged EME1 (246 to 570 residues) extracted from Escherichia coli BL21 Gold (DE3) by SPR analysis. In outline:
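Fragments flagged as hits in a DSF screen were taken into SPR against MUS81-EME1 to confirm binding and obtain Kd. Kd is reported as the geometric mean with geometric standard deviation of at least three determinations.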
(Surface plasmon resonance follows binding to a sensor surface in real time, without labels.)

Data set [2] is described as follows: Inhibition of human Avi-tagged MUS81 (246 to 551 residues)/2x8His-tagged EME1 (246 to 570 residues) extracted from Escherichia coli BL21 Gold (DE3) using branched DNA as substrate preincubated for 15 mins followed by substrate addition and measured after 90 mins by FRET assay. Summed up:
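IC50 is reported as the geometric mean ± SEM of at least three independent determinations.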

A short description of data set [3]: Lipophilicity, logD of the compound in octanol/water at pH 7.4 by shake flask method. The data set is classed as physicochemical.
Data set [4] can be described thus: Kinetic aqueous solubility of the compound at pH 7.4. Type of data set: physicochemical. The following applies: buffer.
Data set [5] is described as follows: Metabolic stability in human liver microsomes assessed as intrinsic clearance. The data set is classed as ADME, Microsome. On the technique in general: Liver microsomes are vesicles of endoplasmic reticulum, rich in cytochrome P450 enzymes.
The nature of data set [6]: Metabolic stability in rat hepatocytes assessed as intrinsic clearance measured per million cells. The data set is classed as ADME, cell-based, Hepatocyte. As to conditions: read-out: CLH.
Data set [7] is described as follows: Efflux ratio of apparent permeability in human Caco-2 cells. The data set is classed as ADME, cell-based. (In general: Caco-2 cells form a polarised layer with tight junctions and transporters.)
The target of data set [8] is Voltage-gated inwardly rectifying potassium channel KCNH2 (Homo sapiens, UniProt Q12809). Briefly: Inhibition of hERG. Type of data set: toxicity.
Chain of Voltage-gated inwardly rectifying potassium channel KCNH2 (Q12809 whole entry): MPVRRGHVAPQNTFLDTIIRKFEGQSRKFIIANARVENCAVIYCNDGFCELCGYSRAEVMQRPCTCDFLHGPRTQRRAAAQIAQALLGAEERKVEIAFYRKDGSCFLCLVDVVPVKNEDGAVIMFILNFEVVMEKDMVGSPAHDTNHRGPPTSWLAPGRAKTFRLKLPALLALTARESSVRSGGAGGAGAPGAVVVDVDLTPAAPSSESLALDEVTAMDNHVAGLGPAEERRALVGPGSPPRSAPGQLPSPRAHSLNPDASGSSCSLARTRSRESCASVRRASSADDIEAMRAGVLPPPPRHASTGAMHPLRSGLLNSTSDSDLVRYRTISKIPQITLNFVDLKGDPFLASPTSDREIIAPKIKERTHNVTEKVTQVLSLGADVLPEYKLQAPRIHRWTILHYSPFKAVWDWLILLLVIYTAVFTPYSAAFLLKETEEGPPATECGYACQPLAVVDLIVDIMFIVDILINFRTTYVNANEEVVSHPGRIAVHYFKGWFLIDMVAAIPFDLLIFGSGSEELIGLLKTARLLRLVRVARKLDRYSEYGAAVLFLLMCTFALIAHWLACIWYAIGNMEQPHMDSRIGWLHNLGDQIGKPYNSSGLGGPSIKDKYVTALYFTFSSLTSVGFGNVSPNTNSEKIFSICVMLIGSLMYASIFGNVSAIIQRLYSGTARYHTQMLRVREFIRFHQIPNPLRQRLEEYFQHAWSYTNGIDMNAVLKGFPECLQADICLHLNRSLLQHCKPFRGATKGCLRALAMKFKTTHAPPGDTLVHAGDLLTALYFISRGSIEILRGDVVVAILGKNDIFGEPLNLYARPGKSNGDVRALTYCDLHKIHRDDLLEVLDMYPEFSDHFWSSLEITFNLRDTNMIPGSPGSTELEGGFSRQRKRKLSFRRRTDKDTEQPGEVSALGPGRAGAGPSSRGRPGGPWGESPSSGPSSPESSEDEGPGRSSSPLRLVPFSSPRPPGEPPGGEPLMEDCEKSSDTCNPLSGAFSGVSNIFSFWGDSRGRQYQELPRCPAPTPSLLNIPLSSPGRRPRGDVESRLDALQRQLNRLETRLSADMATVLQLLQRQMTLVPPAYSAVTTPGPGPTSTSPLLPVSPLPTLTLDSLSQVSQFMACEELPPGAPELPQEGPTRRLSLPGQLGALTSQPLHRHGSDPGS
Data set [9] has as its target T1, Prostaglandin G/H synthase 2 (Homo sapiens, UniProt P35354).
T1 sequence (P35354 whole entry): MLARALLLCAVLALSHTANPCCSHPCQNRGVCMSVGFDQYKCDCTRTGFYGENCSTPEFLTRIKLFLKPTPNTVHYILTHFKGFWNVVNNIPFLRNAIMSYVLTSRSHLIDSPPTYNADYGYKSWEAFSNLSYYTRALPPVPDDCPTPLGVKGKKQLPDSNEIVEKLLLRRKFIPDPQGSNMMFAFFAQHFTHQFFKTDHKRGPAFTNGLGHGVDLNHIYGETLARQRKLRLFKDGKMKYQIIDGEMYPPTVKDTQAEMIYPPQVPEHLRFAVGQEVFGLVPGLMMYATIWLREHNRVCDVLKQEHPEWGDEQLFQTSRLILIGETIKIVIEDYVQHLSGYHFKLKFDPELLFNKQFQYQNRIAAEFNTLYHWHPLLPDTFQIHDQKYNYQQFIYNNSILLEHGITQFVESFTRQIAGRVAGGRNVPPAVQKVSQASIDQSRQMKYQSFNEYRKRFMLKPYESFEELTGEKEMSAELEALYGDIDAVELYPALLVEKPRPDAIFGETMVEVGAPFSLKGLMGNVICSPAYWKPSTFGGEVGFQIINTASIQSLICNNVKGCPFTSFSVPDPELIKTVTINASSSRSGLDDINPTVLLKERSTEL
In words: Inhibition of COX2 (unknown origin). The data set is classed as toxicity.

Data set [10] relates to PDE. Briefly: Inhibition of PDE (unknown origin). Type of data set: toxicity, Homo sapiens.
For data set [11], the target named is Insulin receptor (Homo sapiens, UniProt P06213). In words: Inhibition of INSR (unknown origin). Type of data set: toxicity.
Chain of Insulin receptor (P06213 28-758 limits assumed): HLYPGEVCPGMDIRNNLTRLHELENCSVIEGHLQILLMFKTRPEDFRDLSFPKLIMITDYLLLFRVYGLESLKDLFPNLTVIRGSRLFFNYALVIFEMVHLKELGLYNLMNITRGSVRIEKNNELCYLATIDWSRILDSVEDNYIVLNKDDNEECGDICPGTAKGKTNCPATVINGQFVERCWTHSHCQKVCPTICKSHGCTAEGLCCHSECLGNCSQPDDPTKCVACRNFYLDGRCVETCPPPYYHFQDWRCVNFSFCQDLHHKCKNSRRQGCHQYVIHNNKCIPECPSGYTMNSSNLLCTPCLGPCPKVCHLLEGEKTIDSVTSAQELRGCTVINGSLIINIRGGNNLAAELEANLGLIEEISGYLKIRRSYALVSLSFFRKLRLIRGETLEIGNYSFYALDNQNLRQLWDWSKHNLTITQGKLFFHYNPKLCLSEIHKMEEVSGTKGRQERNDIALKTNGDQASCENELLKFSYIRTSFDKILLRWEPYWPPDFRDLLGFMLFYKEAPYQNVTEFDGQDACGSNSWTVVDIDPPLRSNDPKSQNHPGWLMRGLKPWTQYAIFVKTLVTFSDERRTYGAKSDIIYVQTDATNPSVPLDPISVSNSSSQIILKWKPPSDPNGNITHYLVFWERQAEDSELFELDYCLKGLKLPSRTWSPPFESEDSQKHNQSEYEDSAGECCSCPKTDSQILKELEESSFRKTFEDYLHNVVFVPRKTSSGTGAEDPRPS
Chain of Insulin receptor (P06213 763-1382 limits assumed): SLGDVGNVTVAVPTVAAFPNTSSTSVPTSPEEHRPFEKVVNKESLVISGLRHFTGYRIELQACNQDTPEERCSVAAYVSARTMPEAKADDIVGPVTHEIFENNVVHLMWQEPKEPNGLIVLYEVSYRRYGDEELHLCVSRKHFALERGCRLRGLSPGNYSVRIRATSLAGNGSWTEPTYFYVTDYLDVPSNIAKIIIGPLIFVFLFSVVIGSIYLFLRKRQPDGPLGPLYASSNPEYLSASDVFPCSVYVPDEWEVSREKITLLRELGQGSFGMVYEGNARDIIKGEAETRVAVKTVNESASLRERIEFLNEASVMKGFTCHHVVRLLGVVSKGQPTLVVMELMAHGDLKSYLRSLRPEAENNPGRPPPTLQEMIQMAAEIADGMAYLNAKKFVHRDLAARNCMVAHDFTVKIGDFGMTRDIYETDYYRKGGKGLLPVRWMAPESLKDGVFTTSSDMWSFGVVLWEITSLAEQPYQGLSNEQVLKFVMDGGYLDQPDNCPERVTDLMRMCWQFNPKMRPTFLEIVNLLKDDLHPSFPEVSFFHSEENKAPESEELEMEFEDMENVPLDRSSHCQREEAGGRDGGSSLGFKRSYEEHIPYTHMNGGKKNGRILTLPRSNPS
Data set [12] concerns the target GABA-A receptor; anion channel. In words: Inhibition of GABA (unknown origin). Type of data set: toxicity, Homo sapiens.
Data set [13] deals with Glutamate [NMDA] receptor. In words: Inhibition of NMDA (unknown origin). The data set is classed as toxicity, Homo sapiens.
In data set [14] the target is CaV-L (Voltage-gated L-type calcium channel) (Homo sapiens, UniProt O60840+Q01668+Q13698+Q13936). In words: Inhibition of CaV-L (unknown origin). Type of data set: toxicity.

The term Kd denotes the constant that tells how readily two partners part at equilibrium. High values mean a looser complex, low ones a tighter complex. As usually defined, the IC50 is the concentration that gives 50% inhibition. As usually defined, the logD is the decadic logarithm of the distribution of all forms, ionised or not, between an organic phase and buffer at a given pH. Low readings indicate lower lipophilicity, high ones higher lipophilicity.

`O=C(O)c1nc(-c2ccc(Cl)cc2)nc(O)c1O` registered a dissociation constant Kd in [1] of 1100 nM. In data set [2], this molecule gave an IC50 of 2100 nM.

`O=C(O)c1nc(C2CCCCC2)nc(O)c1O` came in with a Kd in data set [1] of 2200 nM. In [2], this molecule yielded an IC50 of 2800 nM.

Molecule `COC(=O)c1nc(-c2ccccc2)[nH]c(=O)c1O` displayed a Kd in data set [1] of 56000 nM. The IC50 in [2] is above 100000 nM.

Consider `Cc1nc(C(=O)O)c(O)c(=O)[nH]1`, for which the dissociation constant Kd in [1] came to 44000 nM. In [2], this molecule displayed an IC50 above 100000 nM.

For `O=C(O)c1nc(-c2cccc(Cl)c2)nc(O)c1O`, the Kd in data set [1] is 4800 nM. In [2], this molecule displayed an IC50 of 5600 nM.

In [1], `O=C(O)c1nc(-c2ccc(Br)cc2)nc(O)c1O` came in with a Kd of 1000 nM. In data set [2], it took 2000 nM to reach half-maximal inhibition (IC50).

For the molecule `O=C(O)c1nc(-c2ccccc2)nc(O)c1O`, the Kd in data set [1] was 2300 nM. This molecule also yielded an IC50 in [2] of 3900 nM.

With `O=C(O)c1nc(-c2ccc(-c3ccccc3)cc2)[nH]c(=O)c1O`, the Kd in [1] amounted to 720 nM. In data set [2], this molecule came in with an IC50 of 2400 nM.

`CNC(=O)c1nc(-c2ccccc2)[nH]c(=O)c1O`: the Kd in [1] worked out at 74000 nM. For the same molecule, in data set [2], the IC50 is above 100000 nM.

Turning to `N#Cc1cc(-c2ccc(C(=O)N3CCNCC3)cc2)ccc1-n1cc(O)c(=O)c(C(=O)O)c1`, the logD in data set [3] was below 0. In data set [1], this molecule returned a Kd of 1100 nM. For the same molecule, the IC50 was 270 nM in data set [2]; above 40000 nM in data set [8]; above 100000 nM in data set [9]; above 100000 nM in data set [10]; above 100000 nM in data set [11]; above 100000 nM in [12]. In addition, the IC50 in data set [13] and in data set [14] was above 100000 nM each time. Moreover, the Kinetic_solubility in data set [4] was above 200 µM. The CLH in data set [5] was 7 µL/min/mg. The hepatocyte CLint in data set [6] is 10 µL/min/1e6 cells. Besides, in data set [7], the Ratio worked out at 1.1.

Consider `O=C(O)c1cn(-c2ccc(-c3ccc(C(=O)N4CCNCC4)cc3)cc2)cc(O)c1=O`, for which, in [3], the logD is listed as below 0. The Kd in data set [1] was found to be 670 nM. Besides, the IC50 in data set [2] was 320 nM; in data set [8], above 40000 nM; in data set [9] it was above 100000 nM; in data set [10] it was above 100000 nM; in [11], above 100000 nM; in data set [12], above 100000 nM. Further, the IC50 in data set [13] and in data set [14] was above 100000 nM in each case. In addition, the Kinetic_solubility in data set [4] is above 200 µM. Moreover, the CLH in data set [5] was below 3 µL/min/mg. Moreover, in data set [6], the hepatocyte CLint is 11 µL/min/1e6 cells. The Ratio in [7] was found to be 1.5.

Regarding `O=C(O)c1nc(-c2cccc(-c3ccccc3)c2)[nH]c(=O)c1O`, the Kd in [1] is 1800 nM. In data set [2], this molecule showed an IC50 of 2000 nM.

As for `O=C(O)c1nc(-c2ccccc2-c2ccccc2)[nH]c(=O)c1O`, the Kd in data set [1] came out at 4300 nM. Further, in data set [2], half-maximal inhibition (IC50) was put at 4500 nM.

Regarding `O=C(O)c1cc(-c2ccc(-c3ccccc3)cc2)[nH]c(=O)c1O`, in [1], the dissociation constant (Kd) was 1400 nM. The molecule also yielded an IC50 in data set [2] of 4100 nM.

Molecule `O=C(O)c1cn(-c2ccc(-c3ccccc3)cc2)cc(O)c1=O` gave a Kd in [1] of 790 nM. Moreover, the IC50 in [2] is 660 nM.

`O=C(O)c1cn(-c2ccc(N3CCNCC3)cc2)cc(O)c1=O` registered a Kd in data set [1] of 2000 nM. The molecule further displayed an IC50 in data set [2] of 470 nM.

Regarding `N#Cc1cc(N2CCNCC2)ccc1-n1cc(O)c(=O)c(C(=O)O)c1`, binding in data set [1] was characterised by a dissociation constant (Kd) of 1200 nM. Moreover, the IC50 in data set [2] was 470 nM.

In data set [1], `O=C(O)c1nc(-c2ccc(N3CCNCC3)cc2)[nH]c(=O)c1O` had a Kd of 2100 nM. For the same molecule, the IC50 in [2] was found to be 1200 nM.

Molecule `O=C(O)c1nc(-c2ccccc2Cl)[nH]c(=O)c1O` showed a Kd in data set [1] of 4000 nM. Moreover, the IC50 in data set [2] was 3800 nM.

For the molecule `N#CCc1ccc(-c2ccccc2-c2nc(C(=O)O)c(O)c(=O)[nH]2)cc1`, the Kd in data set [1] turned out to be 540 nM. In [2], this molecule returned an IC50 of 2800 nM.

The molecule `O=C(O)c1nc(-c2ccc3ccccc3c2)[nH]c(=O)c1O` displayed a Kd in data set [1] of 1300 nM. For the same molecule, in [2], the midpoint of inhibition, the IC50, lay at 1500 nM.

For `O=C(O)c1[nH]c(-c2ccc(-c3ccccc3)cc2)cc(=O)c1O`, in data set [1], the Kd amounted to 430 nM. This molecule also displayed a concentration for half-maximal inhibition (IC50) in data set [2] of 1100 nM.

`NC(=O)c1nc(-c2ccccc2)[nH]c(=O)c1O` gave a Kd in data set [1] above 100000 nM. The molecule further registered an IC50 in data set [2] above 100000 nM.

Turning to `CN(C)C(=O)c1nc(-c2ccccc2)[nH]c(=O)c1O`, the Kd in data set [1] was above 100000 nM. The IC50 in data set [2] was above 100000 nM.
